ChEMBL document CHEMBL1123424, “Conformationally defined adrenergic agents. 2. Catechol imidazoline derivatives: biological effects at alpha 1 and alpha 2 adrenergic receptors” (J Med Chem, 1986)

Experiments:
[1] = species: Oryctolagus cuniculus; experiment: The compound was evaluated for the alpha-1-adrenergic activity in isolated rabbit aortic tissue as E max; format: functional; settings: Aorta
Procedure, shortened: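 Rabbit aorta helical strip in Krebs buffer, pH 7.4, 37 °C, 2 g initial tension, isometric contraction. […] Washout every 10-15 min for 60-90 min, then cumulative test-compound curve in the same tissue. Index = ED50 NE/ED50 CPD, calculated per experiment, then averaged.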

[2] = target: Adrenergic receptor alpha-1 (Homo sapiens) (UniProt P35348+P25100+P35368); experiment: Index is the ratio between ED50 value of Norepinephrine to test compound at alpha-1 adrenergic receptor
[3] = target: T1, Adrenergic receptor alpha-1 (Rattus norvegicus, UniProt P15823+P23944+P43140); experiment: The compound was evaluated for the inhibition of [3H]prazosin binding to alpha-1 adrenergic receptor from rat liver
T1 sequence (P15823 whole entry): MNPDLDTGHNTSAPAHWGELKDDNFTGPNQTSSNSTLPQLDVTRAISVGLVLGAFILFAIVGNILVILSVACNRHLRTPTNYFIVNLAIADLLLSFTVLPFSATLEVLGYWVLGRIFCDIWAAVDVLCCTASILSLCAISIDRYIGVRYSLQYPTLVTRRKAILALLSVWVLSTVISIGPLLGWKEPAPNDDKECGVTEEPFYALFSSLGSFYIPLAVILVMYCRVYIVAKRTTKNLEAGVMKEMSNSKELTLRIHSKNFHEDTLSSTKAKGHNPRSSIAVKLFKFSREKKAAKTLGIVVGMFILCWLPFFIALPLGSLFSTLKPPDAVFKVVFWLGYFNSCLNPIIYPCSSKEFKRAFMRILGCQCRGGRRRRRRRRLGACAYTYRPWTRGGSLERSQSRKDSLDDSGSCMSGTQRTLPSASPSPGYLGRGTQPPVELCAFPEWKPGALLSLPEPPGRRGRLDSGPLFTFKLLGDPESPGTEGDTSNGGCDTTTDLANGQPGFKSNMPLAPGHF
T1 sequence (P23944 whole entry): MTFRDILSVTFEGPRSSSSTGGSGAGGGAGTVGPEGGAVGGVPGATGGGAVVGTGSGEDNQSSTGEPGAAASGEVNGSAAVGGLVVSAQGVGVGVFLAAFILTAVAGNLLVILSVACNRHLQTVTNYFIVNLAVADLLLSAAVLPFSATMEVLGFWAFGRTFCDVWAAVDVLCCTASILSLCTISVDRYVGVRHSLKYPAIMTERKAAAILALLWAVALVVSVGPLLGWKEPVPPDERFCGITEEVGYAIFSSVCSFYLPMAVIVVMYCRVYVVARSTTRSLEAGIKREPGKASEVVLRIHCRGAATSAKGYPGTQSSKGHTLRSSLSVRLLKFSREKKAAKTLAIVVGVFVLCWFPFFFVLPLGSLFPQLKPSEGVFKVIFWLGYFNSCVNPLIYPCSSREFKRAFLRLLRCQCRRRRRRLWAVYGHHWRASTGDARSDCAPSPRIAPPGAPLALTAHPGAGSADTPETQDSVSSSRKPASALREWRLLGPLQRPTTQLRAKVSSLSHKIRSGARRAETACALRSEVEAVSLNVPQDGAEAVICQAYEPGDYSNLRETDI
T1 sequence (P43140 whole entry): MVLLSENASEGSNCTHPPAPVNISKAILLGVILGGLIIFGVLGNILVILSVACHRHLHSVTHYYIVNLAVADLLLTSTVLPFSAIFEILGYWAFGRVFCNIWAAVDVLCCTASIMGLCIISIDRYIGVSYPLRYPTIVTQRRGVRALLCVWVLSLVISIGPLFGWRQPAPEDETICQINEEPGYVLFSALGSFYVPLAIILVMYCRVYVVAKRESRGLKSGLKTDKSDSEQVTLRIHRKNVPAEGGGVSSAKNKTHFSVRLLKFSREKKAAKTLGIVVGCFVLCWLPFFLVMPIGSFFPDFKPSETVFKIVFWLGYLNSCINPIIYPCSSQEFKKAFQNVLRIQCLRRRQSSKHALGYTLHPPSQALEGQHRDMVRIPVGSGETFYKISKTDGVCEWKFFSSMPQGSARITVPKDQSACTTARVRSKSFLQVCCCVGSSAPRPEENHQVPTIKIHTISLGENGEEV
Procedure, shortened: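 Washed rat liver membranes (male Sprague-Dawley) in 50 mM Tris-HCl pH 7.7, 50-150 μg/mL protein. [3H]prazosin incubated 50 min at 25 °C, then filtration. Nonspecific binding with phentolamine 10⁻⁵ M. At least four test concentrations between 10⁻¹⁰ and 10⁻³ M, in duplicate. IC50 from logit-log plot, Ki by Cheng-Prusoff.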

[4] = species: Canis familiaris; experiment: The compound was evaluated for the alpha-2-adrenergic activity in PBZ-pretreated dog saphenous vein as E max; format: functional; settings: Canis lupus familiaris
Procedure, shortened: (§1)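 Dog saphenous vein strips, gassed 95% O2/5% CO2, 37 °C, pH 7.45, 2 g preload, isometric contraction. After 15-20 min equilibration, maximal NE contraction (1 × 10⁻⁴ M) and 60 min wash. Phenoxybenzamine 1 × 10⁻⁷ M for 30 min, 60 min washout. Control cumulative NE curve, washout 45-60 min, then cumulative test-agonist curve. Index = ED50 NE/ED50 CPD per experiment, averaged.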

[5] = target: T2, Adrenergic receptor alpha-2 (Rattus norvegicus, UniProt P22086+P19328+P22909); experiment: The compound was evaluated for the inhibition of [3H]rauwolscine binding to alpha-2-adrenergic receptor from rat cortex
T2 sequence (P22086 whole entry): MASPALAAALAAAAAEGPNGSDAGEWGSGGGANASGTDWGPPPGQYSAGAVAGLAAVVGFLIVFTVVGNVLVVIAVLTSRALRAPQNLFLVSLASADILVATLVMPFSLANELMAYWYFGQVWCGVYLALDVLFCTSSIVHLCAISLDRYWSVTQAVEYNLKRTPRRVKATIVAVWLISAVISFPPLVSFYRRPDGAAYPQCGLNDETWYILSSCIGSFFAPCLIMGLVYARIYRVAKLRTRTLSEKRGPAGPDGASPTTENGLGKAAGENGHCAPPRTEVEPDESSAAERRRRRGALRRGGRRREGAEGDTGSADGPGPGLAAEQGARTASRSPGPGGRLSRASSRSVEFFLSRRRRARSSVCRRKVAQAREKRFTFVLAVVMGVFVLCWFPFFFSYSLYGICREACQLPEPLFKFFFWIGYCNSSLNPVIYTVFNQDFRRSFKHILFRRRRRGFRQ
T2 sequence (P19328 whole entry): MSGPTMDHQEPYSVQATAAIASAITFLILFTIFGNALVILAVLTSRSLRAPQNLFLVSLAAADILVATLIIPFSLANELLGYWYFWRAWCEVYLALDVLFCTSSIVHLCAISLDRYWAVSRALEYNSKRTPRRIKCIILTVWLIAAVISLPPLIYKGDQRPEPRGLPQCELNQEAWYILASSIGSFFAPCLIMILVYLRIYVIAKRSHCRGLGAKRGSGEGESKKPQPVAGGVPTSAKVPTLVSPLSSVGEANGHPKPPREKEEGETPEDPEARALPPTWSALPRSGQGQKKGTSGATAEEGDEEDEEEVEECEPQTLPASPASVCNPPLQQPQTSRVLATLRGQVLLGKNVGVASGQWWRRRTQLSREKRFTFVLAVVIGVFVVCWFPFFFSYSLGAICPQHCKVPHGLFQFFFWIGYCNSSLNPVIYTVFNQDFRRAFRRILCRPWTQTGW
T2 sequence (P22909 whole entry): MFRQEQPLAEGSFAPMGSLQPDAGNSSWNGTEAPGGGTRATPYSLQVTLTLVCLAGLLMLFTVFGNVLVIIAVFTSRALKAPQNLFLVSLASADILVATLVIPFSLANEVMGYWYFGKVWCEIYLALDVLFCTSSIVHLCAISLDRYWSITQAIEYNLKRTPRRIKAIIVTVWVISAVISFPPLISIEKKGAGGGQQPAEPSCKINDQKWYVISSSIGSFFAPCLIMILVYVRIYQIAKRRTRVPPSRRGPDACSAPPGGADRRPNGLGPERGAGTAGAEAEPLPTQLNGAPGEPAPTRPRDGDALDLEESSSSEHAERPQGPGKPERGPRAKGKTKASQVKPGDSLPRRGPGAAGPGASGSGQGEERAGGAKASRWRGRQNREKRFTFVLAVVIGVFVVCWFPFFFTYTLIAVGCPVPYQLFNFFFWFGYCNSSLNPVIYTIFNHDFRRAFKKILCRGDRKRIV
Procedure, shortened: (§2)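 Washed membranes of pooled male Sprague-Dawley rat cerebral cortex in 50 mM Tris-HCl pH 7.7, 50-150 μg/mL protein. [3H]rauwolscine incubated 2 h at 4 °C, then filtration. Nonspecific binding with phentolamine 10⁻⁵ M. At least four test concentrations between 10⁻¹⁰ and 10⁻³ M, in duplicate. IC50 from logit-log plot, Ki by Cheng-Prusoff.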

[6] = target: Adrenergic receptor alpha-2 (Homo sapiens) (UniProt P08913+P18825+P18089); experiment: Index is the ratio between ED50 value of Norepinephrine to test compound at alpha-2 adrenergic receptor; procedure, shortened: as §1
[7] = target: T2, Adrenergic receptor alpha-2; experiment: The compound was evaluated for the binding affinity towards alpha-2 adrenergic receptor from rat cortex; procedure, shortened: as §2
[8] = species: Canis familiaris; experiment: The compound was evaluated for the alpha-2-adrenergic activity in PBZ-pretreated dog saphenous vein as EED50 CPD; format: functional, Canis lupus familiaris; procedure, shortened: as §1

SMILES | Emax [1] [%] | Ratio [2] | IC50 [3] [nM] | Ki [3] [nM] | Emax [4] [%] | IC50 [5] [nM] | Ratio [6] | Ki [7] [nM] | ED50 [8]
Br.Oc1ccc2c(c1O)CCCC2C1=NCCN1 (stereo not given) | 114 | 13 | 2500 | 400 | 102 | 7 | 188 | 6.5 | 
Br.Oc1ccc2c(c1O)CCC2C1=NCCN1 (stereo not given) | 124 | 12 | 1570 | 350 | 102 | 3.3 | 22 | 3.1 | 
Br.Oc1ccc2c(c1O)CCCCC2C1=NCCN1 (stereo not given) |  |  | 56000 | 13000 |  | 4200 | 0.03 | 4000 | 350
Br.Oc1ccc2c(c1O)CC2C1=NCCN1 (stereo not given) | 98 | 0.4 | 4400 | 1100 | 67 | 49 | 1.8 | 46 | 
